# Experimental data as given in ChEMBL document CHEMBL3407374, “Synthesis of structural analogues of hexadecylphosphocholine and their antineoplastic, antimicrobial and amoebicidal activity” (Eur J Med Chem, 2015).
# Test system: A2780
# Assay: Cytotoxicity against human A2780 cells after 24 hrs by MTT method
# Type: functional, cell-based
# Conditions: A2780, 24 h
# In short: (§1)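 MCF-7 grown in MEM with NEA, FCS, glutamine; A2780 in RPMI-1640 with FCS, glutamine; 37 °C, 5% CO₂, trypsin-EDTA passaging. Seeded 20 000 cells/well, treated after about 20 h; 24-h exposure. MTT read-out, formazan dissolved in DMSO, read at 492/520 nm. IC50 from log inhibitor versus normalized response sigmoidal fit.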
row,SMILES,IC50
1,CCCCCCCCCCCC[N+](C)(C)CCOP(=O)([O-])OCCCCC,18.3 µM
2,CCCCCCCCCCOP(=O)([O-])OCC[N+](C)(C)CCCCCCC,35.1 µM
3,CCCCCCCCCCCCCC[N+](C)(C)CCOP(=O)([O-])OCCC,9.26 µM
4,CCCCCCCCCCCOP(=O)([O-])OCC[N+](C)(C)CCCCCC,19.2 µM
5,CCCCCCCCCOP(=O)([O-])OCC[N+](C)(C)CCCCCCCC,7.31 µM
6,CCCCCCCCCCC[N+](C)(C)CCOP(=O)([O-])OCCCCCC,25.7 µM

# Test system: Escherichia coli
# Assay: Antimicrobial activity against Escherichia coli ATCC 377/79 assessed as prevention of colony formation after 24 hrs by spectrophotometry
# Type: functional
# Conditions: ATCC 377/79, 24 h
# In short: (§2)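 Bacteria grown 24 h on blood agar, Candida on Sabouraud agar; suspensions in physiological solution (pH 7.2), 5 × 10⁷ CFU/ml bacteria, 5 × 10⁵ CFU/ml Candida. […] suspension added to aqueous compound solution plus double-strength peptone broth (bacteria) or Sabouraud medium (Candida). Incubated 24 h at 37 °C in 96-well plates, then subcultured on agar 24 h at 37 °C.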
row,SMILES,MIC
1,CCCCCCCCCCCC[N+](C)(C)CCOP(=O)([O-])OCCCCC,> 1000 µM
2,CCCCCCCCCCOP(=O)([O-])OCC[N+](C)(C)CCCCCCC,> 1000 µM
3,CCCCCCCCCCCCCC[N+](C)(C)CCOP(=O)([O-])OCCC,> 1000 µM
4,CCCCCCCCCCCOP(=O)([O-])OCC[N+](C)(C)CCCCCC,> 1000 µM
5,CCCCCCCCCOP(=O)([O-])OCC[N+](C)(C)CCCCCCCC,> 1000 µM
6,CCCCCCCCCCC[N+](C)(C)CCOP(=O)([O-])OCCCCCC,> 1000 µM

# Test system: Staphylococcus aureus
# Assay: Antimicrobial activity against Staphylococcus aureus ATCC 29/58 assessed as prevention of colony formation after 24 hrs by spectrophotometry
# Type: functional
# Conditions: ATCC 29/58, 24 h
# In short: as §2
row,SMILES,MIC
1,CCCCCCCCCCCC[N+](C)(C)CCOP(=O)([O-])OCCCCC,> 1000 µM
2,CCCCCCCCCCOP(=O)([O-])OCC[N+](C)(C)CCCCCCC,> 1000 µM
3,CCCCCCCCCCCCCC[N+](C)(C)CCOP(=O)([O-])OCCC,> 1000 µM
4,CCCCCCCCCCCOP(=O)([O-])OCC[N+](C)(C)CCCCCC,> 1000 µM
5,CCCCCCCCCOP(=O)([O-])OCC[N+](C)(C)CCCCCCCC,> 1000 µM
6,CCCCCCCCCCC[N+](C)(C)CCOP(=O)([O-])OCCCCCC,> 1000 µM

# Test system: MCF7
# Assay: Cytotoxicity against human MCF7 cells after 24 hrs by MTT method
# Type: functional, cell-based
# Conditions: MCF7, 24 h
# In short: as §1
row,SMILES,IC50
1,CCCCCCCCCCCC[N+](C)(C)CCOP(=O)([O-])OCCCCC,25.8 µM
2,CCCCCCCCCCOP(=O)([O-])OCC[N+](C)(C)CCCCCCC,62.2 µM
3,CCCCCCCCCCCCCC[N+](C)(C)CCOP(=O)([O-])OCCC,20.9 µM
4,CCCCCCCCCCCOP(=O)([O-])OCC[N+](C)(C)CCCCCC,111 µM
5,CCCCCCCCCOP(=O)([O-])OCC[N+](C)(C)CCCCCCCC,34 µM
6,CCCCCCCCCCC[N+](C)(C)CCOP(=O)([O-])OCCCCCC,64.5 µM

# Test system: Candida albicans
# Assay: Antimicrobial activity against Candida albicans ATCC 8186 assessed as prevention of colony formation after 24 hrs by spectrophotometry
# Type: functional
# Conditions: ATCC 8186, 24 h
# In short: as §2
row,SMILES,MIC
1,CCCCCCCCCCCC[N+](C)(C)CCOP(=O)([O-])OCCCCC,352 µM
2,CCCCCCCCCCOP(=O)([O-])OCC[N+](C)(C)CCCCCCC,180 µM
3,CCCCCCCCCCCCCC[N+](C)(C)CCOP(=O)([O-])OCCC,86.3 µM
4,CCCCCCCCCCCOP(=O)([O-])OCC[N+](C)(C)CCCCCC,188 µM
5,CCCCCCCCCOP(=O)([O-])OCC[N+](C)(C)CCCCCCCC,734 µM
6,CCCCCCCCCCC[N+](C)(C)CCOP(=O)([O-])OCCCCCC,360 µM

# Test system: Acanthamoeba quina
# Assay: Antiprotozoal activity against Acanthamoeba quina trophozoites assessed as viability after 1 to 48 hrs by trypan blue exclusion assay
# Type: functional
# Conditions: not given
# In short: (§3)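 Trophozoites axenized from 2-day monoxenic agar cultures via BCS then PYG media with antibiotics, then cultured antibiotic-free in PYG. 2 × 10⁵ cells/ml suspension mixed 1:1 with medium holding compound; final […]. Survivors counted by haemocytometer with trypan blue at 1, 24, 48 h; eradication confirmed by 14-day PYG regrowth; MTC = lowest concentration giving 100% eradication.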
row,SMILES,MTC
1,CCCCCCCCCCCC[N+](C)(C)CCOP(=O)([O-])OCCCCC,125 µM
2,CCCCCCCCCCOP(=O)([O-])OCC[N+](C)(C)CCCCCCC,250 µM
3,CCCCCCCCCCCCCC[N+](C)(C)CCOP(=O)([O-])OCCC,125 µM
4,CCCCCCCCCCCOP(=O)([O-])OCC[N+](C)(C)CCCCCC,250 µM
5,CCCCCCCCCOP(=O)([O-])OCC[N+](C)(C)CCCCCCCC,250 µM
6,CCCCCCCCCCC[N+](C)(C)CCOP(=O)([O-])OCCCCCC,125 µM

# Test system: Acanthamoeba lugdunensis
# Assay: Antiprotozoal activity against Acanthamoeba lugdunensis trophozoites assessed as viability after 1 to 48 hrs by trypan blue exclusion assay
# Type: functional
# Conditions: not given
# In short: as §3
row,SMILES,MTC
1,CCCCCCCCCCCC[N+](C)(C)CCOP(=O)([O-])OCCCCC,125 µM
2,CCCCCCCCCCOP(=O)([O-])OCC[N+](C)(C)CCCCCCC,250 µM
3,CCCCCCCCCCCCCC[N+](C)(C)CCOP(=O)([O-])OCCC,125 µM
4,CCCCCCCCCCCOP(=O)([O-])OCC[N+](C)(C)CCCCCC,125 µM
5,CCCCCCCCCOP(=O)([O-])OCC[N+](C)(C)CCCCCCCC,250 µM
6,CCCCCCCCCCC[N+](C)(C)CCOP(=O)([O-])OCCCCCC,62.5 µM

# Test system: HuT78
# Assay: Cytotoxicity against human HUT78 cells after 24 hrs by MTS method
# Type: functional, cell-based
# Conditions: HuT78, 24 h
# In short: (§4)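 THP-1 and HUT-78 grown in suspension in RPMI-1640 with FCS, glutamine, penicillin-streptomycin, NEA, 2-sulfanylethanol, sodium pyruvate; 37 °C, 5% CO₂; passaged by centrifugation. 24-h exposure; MTS read-out (water-soluble formazan) at 492/520 nm. IC50 from log inhibitor versus normalized response sigmoidal fit.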
row,SMILES,IC50
1,CCCCCCCCCCCC[N+](C)(C)CCOP(=O)([O-])OCCCCC,68 µM
2,CCCCCCCCCCOP(=O)([O-])OCC[N+](C)(C)CCCCCCC,52.9 µM
3,CCCCCCCCCCCCCC[N+](C)(C)CCOP(=O)([O-])OCCC,29.1 µM
4,CCCCCCCCCCCOP(=O)([O-])OCC[N+](C)(C)CCCCCC,82.6 µM
5,CCCCCCCCCOP(=O)([O-])OCC[N+](C)(C)CCCCCCCC,146 µM
6,CCCCCCCCCCC[N+](C)(C)CCOP(=O)([O-])OCCCCCC,96 µM

# Test system: not listed separately
# Assay: Cytotoxicity against human lymphocytes assessed as growth inhibition at 500 uM after 24 hrs by MTS method
# Type: cell-based, Lymphocyte
# Conditions: human lymphocytes, read-out: GI
row,SMILES,"inhibition at 24 h, 500 µM"
1,CCCCCCCCCCCCCC[N+](C)(C)CCOP(=O)([O-])OCCC,12%

# Same assay, conditions: lymphocyte, 24 h, 500 µM
row,SMILES,growth inhibition (GI)
1,CCCCCCCCCOP(=O)([O-])OCC[N+](C)(C)CCCCCCCC,Non-toxic

# Test system: not listed separately
# Assay: Solubility of the compound in water
# Type: physicochemical
# Conditions: buffer
row,SMILES,solubility
1,CCCCCCCCCCCC[N+](C)(C)CCOP(=O)([O-])OCCCCC,soluble
2,CCCCCCCCCCOP(=O)([O-])OCC[N+](C)(C)CCCCCCC,soluble
3,CCCCCCCCCCCCCC[N+](C)(C)CCOP(=O)([O-])OCCC,soluble
4,CCCCCCCCCCCOP(=O)([O-])OCC[N+](C)(C)CCCCCC,soluble
5,CCCCCCCCCOP(=O)([O-])OCC[N+](C)(C)CCCCCCCC,soluble
6,CCCCCCCCCCC[N+](C)(C)CCOP(=O)([O-])OCCCCCC,soluble

# Test system: THP-1
# Assay: Cytotoxicity against human THP1 cells after 24 hrs by MTS method
# Type: functional, cell-based
# Conditions: THP-1, 24 h
# In short: as §4
row,SMILES,IC50
1,CCCCCCCCCCCC[N+](C)(C)CCOP(=O)([O-])OCCCCC,71.2 µM
2,CCCCCCCCCCOP(=O)([O-])OCC[N+](C)(C)CCCCCCC,101 µM
3,CCCCCCCCCCCCCC[N+](C)(C)CCOP(=O)([O-])OCCC,29.4 µM
4,CCCCCCCCCCCOP(=O)([O-])OCC[N+](C)(C)CCCCCC,92 µM
5,CCCCCCCCCOP(=O)([O-])OCC[N+](C)(C)CCCCCCCC,170 µM
6,CCCCCCCCCCC[N+](C)(C)CCOP(=O)([O-])OCCCCCC,31.2 µM

# Test system: not listed separately
# Assay: Critical micelle concentration of the compound
# Type: ADME
# Conditions: not given
row,SMILES,CMC
1,CCCCCCCCOP(=O)([O-])OCC[N+](C)(C)CCCCCCCC,1 mmol/dm3
